Measured values: ChEMBL document CHEMBL1124958 (J Med Chem, 1990)

How the values were obtained:
[1] = target: T1, 5-hydroxytryptamine receptor 1A (Mus musculus) (UniProt Q64264); assay: Hill number was determined for inhibition of [3H]8-OH-DPAT binding to 5-hydroxytryptamine 1A receptor in mouse hippocampus; assay type: tissue-based
T1 sequence (whole entry): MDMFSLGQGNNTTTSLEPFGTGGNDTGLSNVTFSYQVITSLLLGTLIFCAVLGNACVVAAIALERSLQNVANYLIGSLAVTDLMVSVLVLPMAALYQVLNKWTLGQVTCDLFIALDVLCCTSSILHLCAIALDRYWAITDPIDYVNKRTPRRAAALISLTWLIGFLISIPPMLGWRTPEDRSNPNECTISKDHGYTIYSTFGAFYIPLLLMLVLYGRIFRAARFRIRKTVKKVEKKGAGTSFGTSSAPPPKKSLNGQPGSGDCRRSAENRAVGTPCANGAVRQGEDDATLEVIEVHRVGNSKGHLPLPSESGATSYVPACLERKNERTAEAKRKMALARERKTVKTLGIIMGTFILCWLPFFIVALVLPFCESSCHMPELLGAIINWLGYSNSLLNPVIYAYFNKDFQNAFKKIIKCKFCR

[2] = target: T2, Serotonin 2 (5-HT2) receptor (Mus musculus, UniProt Q02152+P34968+P35363); assay: Binding affinity towards 5-hydroxytryptamine 2 receptor by the displacement of [3H]-ketanserin in mouse cerebral cortex; assay type: tissue-based
Method in brief: (§1)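 BALB/cBy mouse cerebral cortex, homogenized in 0.25 M sucrose; 1000g supernatant pelleted at 35000g and washed in 50 mM Tris-HCl pH 7.4. Nonspecific binding defined with 1 μM methysergide. Filtration on GF/B, scintillation counting. IC50 from computer fit of seven-point curves, averaged over 2–5 determinations.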

[3] = target: T2, Serotonin 2 (5-HT2) receptor; assay: Inhibitory activity towards 5-hydroxytryptamine 2 receptor by the displacement of [3H]ketanserin in mouse cerebral cortex; assay type: tissue-based; method in brief: as §1
[4] = target: T3, 5-hydroxytryptamine receptor 1A (Mus musculus, UniProt Q64264); assay: Inhibitory activity towards 5-hydroxytryptamine 1A receptor by the displacement of [3H]8-OH-DPAT in mouse hippocampus; assay type: tissue-based
T3 sequence (Q64264 whole entry): T1 sequence (whole entry)

[5] = target: Serotonin 2 (5-HT2) receptor (Mus musculus) (UniProt Q02152+P34968+P35363); assay: Hill number was determined for inhibition of [3H]ketanserin binding to 5-hydroxytryptamine 2 receptor in mouse cerebral cortex; assay type: tissue-based
Serotonin 2 (5-HT2) receptor (Mus musculus), sequence (P34968 whole entry, looked up): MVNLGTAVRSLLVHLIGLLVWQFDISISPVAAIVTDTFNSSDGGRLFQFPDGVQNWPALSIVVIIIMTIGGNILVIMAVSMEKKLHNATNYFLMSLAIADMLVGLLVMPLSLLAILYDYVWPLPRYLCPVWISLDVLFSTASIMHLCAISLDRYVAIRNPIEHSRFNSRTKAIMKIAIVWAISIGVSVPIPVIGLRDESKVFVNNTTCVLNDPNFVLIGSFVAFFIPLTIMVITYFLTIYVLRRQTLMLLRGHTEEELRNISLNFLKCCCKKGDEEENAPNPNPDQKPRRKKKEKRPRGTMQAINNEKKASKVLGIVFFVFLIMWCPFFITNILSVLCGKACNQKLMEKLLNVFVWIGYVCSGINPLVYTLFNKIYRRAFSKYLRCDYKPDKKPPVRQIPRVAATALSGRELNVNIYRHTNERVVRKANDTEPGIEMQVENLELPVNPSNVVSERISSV
Serotonin 2 (5-HT2) receptor (Mus musculus), sequence (P35363 whole entry, looked up): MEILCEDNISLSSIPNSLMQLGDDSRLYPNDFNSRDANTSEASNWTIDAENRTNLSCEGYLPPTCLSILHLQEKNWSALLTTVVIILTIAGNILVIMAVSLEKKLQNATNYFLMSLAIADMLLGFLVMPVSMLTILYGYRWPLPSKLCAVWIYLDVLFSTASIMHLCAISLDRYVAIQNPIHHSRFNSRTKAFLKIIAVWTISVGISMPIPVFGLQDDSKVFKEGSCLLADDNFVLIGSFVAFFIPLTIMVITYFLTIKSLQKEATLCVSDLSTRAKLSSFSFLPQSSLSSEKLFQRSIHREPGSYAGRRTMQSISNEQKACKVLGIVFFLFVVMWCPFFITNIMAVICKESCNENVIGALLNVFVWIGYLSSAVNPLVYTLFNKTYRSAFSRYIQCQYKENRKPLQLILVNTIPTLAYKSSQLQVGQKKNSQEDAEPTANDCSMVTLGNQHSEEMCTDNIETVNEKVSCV
Serotonin 2 (5-HT2) receptor (Mus musculus), sequence (Q02152 whole entry, looked up): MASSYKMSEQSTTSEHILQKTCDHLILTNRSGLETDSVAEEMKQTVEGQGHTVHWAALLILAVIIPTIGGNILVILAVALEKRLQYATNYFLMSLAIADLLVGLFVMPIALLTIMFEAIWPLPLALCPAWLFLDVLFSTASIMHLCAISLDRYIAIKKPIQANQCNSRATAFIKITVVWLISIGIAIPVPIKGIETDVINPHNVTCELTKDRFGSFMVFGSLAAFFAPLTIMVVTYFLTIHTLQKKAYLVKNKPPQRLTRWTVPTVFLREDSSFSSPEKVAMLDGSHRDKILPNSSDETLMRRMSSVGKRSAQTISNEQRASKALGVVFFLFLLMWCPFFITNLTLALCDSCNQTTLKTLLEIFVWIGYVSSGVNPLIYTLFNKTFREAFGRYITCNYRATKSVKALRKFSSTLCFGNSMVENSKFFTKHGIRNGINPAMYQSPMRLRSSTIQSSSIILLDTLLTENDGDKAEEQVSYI
Method in brief: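 Hill numbers taken from seven-point inhibition curves of 0.15 nM [3H]ketanserin binding to washed mouse cortical membranes in 50 mM Tris-HCl pH 7.4, incubated 15 min at 37 °C. Nonspecific binding set with 1 μM methysergide; bound radioligand collected by filtration and counted.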

[6] = target: T3, 5-hydroxytryptamine receptor 1A; assay: Binding affinity towards 5-hydroxytryptamine 1A receptor by the displacement of [3H]8-OH-DPAT in mouse hippocampus; assay type: tissue-based
Method in brief: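 Membranes incubated in triplicate with 1.2 nM [3H]8-OH-DPAT plus varying analogue concentrations, 30 min at 23 °C, 0.5 mL final volume. Filtered on PEI-pretreated GF/B; scintillation counting. IC50 derived from seven-point inhibition curves.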

[7] = target: T1, 5-hydroxytryptamine receptor 1A (Mus musculus); conditions: Hippocampus
Mus musculus [8] = organism: Mus musculus; assay: Hill number was determined for inhibition of [3H]ketanserin binding in mouse cerebral cortex; assay type: tissue-based
Method in brief: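 Cerebral cortex from adult BALB/cBy mice was homogenised in ice-cold 0.25 M sucrose pH 7.4. The 1000g supernatant was washed at 35000g in 50 mM Tris-HCl pH 7.4. Triplicate incubations ran 15 min at 37 °C with 0.15 nM [3H]ketanserin and varying analogue concentrations, final 2 mL. Nonspecific binding was set with 1 μM methysergide, and bound ligand was filtered on GF/B and counted by scintillation. Inhibition curves had seven points.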

Mus musculus [9] = organism: Mus musculus; assay: Hill number was determined for inhibition of [3H]8-OH-DPAT binding in mouse hippocampus; assay type: functional
Method in brief: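 Triplicate incubations ran 30 min at 23 °C with 1.2 nM [3H]8-OH-DPAT over varying analogue concentrations, followed by filtration on polyethylenimine-treated GF/B filters and scintillation counting. Inhibition curves had seven points.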

| Structure (SMILES) | Hill coefficient [1] | Ki [2] | IC50 [3] | IC50 [4] | Hill coefficient [5] | Ki [6] | further results |
| --- | --- | --- | --- | --- | --- | --- | --- |
| O=C1CC2CCC1C(N1CCCCC1)C2c1ccccc1 (stereo not drawn) | 0.89 | 132 µM | 181 µM | 358 µM | 1.2 | 274 µM |  |
| O=C1CC2CCC1C(N1CCCC1)C2c1c[nH]c2ccccc12 (stereo in doubt; 9a) [listing 1 of 2 here] |  | 23 µM | 32 µM | 46 µM |  | 32 µM |  |
| O=C1CC2CCC1C(N1CCCC1)C2c1c[nH]c2ccccc12 (stereo in doubt; 9a) [listing 2 of 2 here] |  |  |  |  | 0.9 |  | Hill coefficient [7]: 0.95 |
| O=C1CC2CCC1C(N1CCCC1)C2c1c[nH]c2ccccc12 (stereo in doubt; 9b) [listing 1 of 2 here] |  | 70 µM | 96 µM | 53 µM |  |  |  |
| O=C1CC2CCC1C(N1CCCC1)C2c1c[nH]c2ccccc12 (stereo in doubt; 9b) [listing 2 of 2 here] | 0.47 |  |  |  | 1 |  |  |
| O=C1CC2CCC1C(N1CCCCC1)C2c1c[nH]c2ccccc12 (stereo in doubt; 10a) [listing 1 of 2 here] |  | 4 µM | 5 µM | 86 µM |  | 61 µM |  |
| O=C1CC2CCC1C(N1CCCCC1)C2c1c[nH]c2ccccc12 (stereo in doubt; 10a) [listing 2 of 2 here] | 1.2 |  |  |  | 1 |  |  |
| O=C1CC2CCC1C(N1CCCCC1)C2c1c[nH]c2ccccc12 (stereo in doubt; 10b) [listing 1 of 2 here] |  | 61 µM | 84 µM | 160 µM |  | 115 µM |  |
| O=C1CC2CCC1C(N1CCCCC1)C2c1c[nH]c2ccccc12 (stereo in doubt; 10b) [listing 2 of 2 here] | 0.88 |  |  |  | 0.9 |  |  |
| C1=CC2CCC1C(c1c[nH]c3ccccc13)C2N1CCCC1 (stereo in doubt; 12a) [listing 1 of 2 here] |  | 14 µM | 19 µM | 12 µM |  | 8.5 µM |  |
| C1=CC2CCC1C(c1c[nH]c3ccccc13)C2N1CCCC1 (stereo in doubt; 12a) [listing 2 of 2 here] | 0.95 |  |  |  | 1 |  |  |
| C1=CC2CCC1C(c1c[nH]c3ccccc13)C2N1CCCC1 (stereo in doubt; 12b) [listing 1 of 2 here] |  | 17 µM | 24 µM | 47 µM |  |  |  |
| C1=CC2CCC1C(c1c[nH]c3ccccc13)C2N1CCCC1 (stereo in doubt; 12b) [listing 2 of 2 here] | 0.61 |  |  |  | 0.9 |  |  |
| C1=CC2CCC1C(c1c[nH]c3ccccc13)C2N1CCCCC1 (stereo in doubt; 13a) [listing 1 of 2 here] |  | 8 µM | 10 µM | 18 µM |  | 13.5 µM |  |
| C1=CC2CCC1C(c1c[nH]c3ccccc13)C2N1CCCCC1 (stereo in doubt; 13a) [listing 2 of 2 here] | 0.93 |  |  |  | 1 |  |  |
| C1=CC2CCC1C(c1c[nH]c3ccccc13)C2N1CCCCC1 (stereo in doubt; 13b) [listing 1 of 2 here] |  | 9 µM | 13 µM | 89 µM |  |  |  |
| C1=CC2CCC1C(c1c[nH]c3ccccc13)C2N1CCCCC1 (stereo in doubt; 13b) [listing 2 of 2 here] | 0.69 |  |  |  | 0.9 |  |  |
| NCCc1c[nH]c2ccc(O)cc12 [SEROTONIN] |  |  |  |  |  |  | Hill coefficient (Mus musculus [8]): 0.85; Hill coefficient (Mus musculus [9]): 0.75 |
